Data from publication PMC5362268 (Cell, 2017).
Values after ≈ are worked out from the molar mass of the structure shown. Values joined by “and” are separate entries in the source; they are usually repeats but may differ in a detail not shown here. Identical values can stand only once.

Tests used:
[1] = test system: HT-1080 cells (NRAS^Q61K); experiment: Lethality with PI3K and BRAF overexpression; format: cell-based, human; conditions: 24 h, 6-well format
Summary of the method: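 HT-1080 cells were retrovirally transduced using Phoenix-AMPHO supernatant, 0.45 µm filtered and added twice 4 h apart. After 48 h they were re-seeded under puromycin (2 μg/mL) for 6 d, and expression was checked by qPCR. Cells at 100,000/well in 6-well plates were treated 24 h, trypsinized, and viability read by Trypan blue exclusion (Vi-Cell).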

[2] = test system: CRAF-bound RAS in BJeLR cells; experiment: Cell-based RAS pulldown; set-up: species or system human
Summary of the method: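 BJeLR cells seeded 16 h before use in DMEM with 10% FBS. Medium then replaced with serum-free medium containing the test compound or a reference inhibitor (from 10 mM DMSO stocks), 24 h. c-RAF bound to RAS proteins was determined by pulldown.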

[3] = Solubility of compound 3144; format: physicochemical
KRAS^G12D D38A = KRAS^G12D D38A (Homo sapiens, UniProt P01116, D38A/G12D); experiment: MST, D38A point mutant; format: binding; conditions: compared with KRAS^G12D
[4] = test system: pERK and pAKT in BRAF-CAAX-containing MEFs; experiment: Western blots of mouse embryo fibroblasts; format: cell-based; conditions: compared with Kras MEFs
Summary of the method: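 MEFs seeded at 0.25 million/well in DMEM with Glutamax, 10% heat-inactivated FBS and P/S. Serum-starved 24 h, then given test compound in serum-free medium; EGF 10 ng/ml for 15 min where indicated. Band intensities background-subtracted; pERK and pAKT expressed as (phospho/tubulin)/(total/tubulin) and normalised to DMSO.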

K mouse weights on study = format: in vivo; conditions: individual mice
[5] = test system: Kras^lox/lox, Hras^−/−, Nras^−/− RERTn^ert/ert MEFs; experiment: MEF cell number after treatment; format: cell-based, mouse; conditions: 6-well, 24 h treatment
Summary of the method: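 6-well format: 200,000 cells/well seeded 16 h beforehand. Medium replaced with medium containing test compound (from 10 mM DMSO stocks) at indicated concentrations. After 24 h, cells trypsinized and counted by Trypan Blue exclusion (Vi-Cell).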

HRAS^wt = HRAS^wt (Homo sapiens, UniProt P01112); experiment: MST with RAS GTPases; format: binding; conditions: selectivity panel, GppNHp-loaded
[6] = test system: PDTALL22 patient T-ALL xenograft; experiment: Patient-derived xenograft study; format: in vivo, mouse; conditions: 30 mg/kg IP
Summary of the method: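 Retrovirally transduced luciferase-expressing T-ALL cells were expanded in primary recipients, harvested from spleen and injected into secondary recipients. These were randomised into two groups of 5 with equal luciferase load. Dosing: vehicle or 30 mg/kg IP in 5% DMSO in HBSS pH 4 on days 0, 1, 4, 5, 7, 8. Imaging on days 0, 4 and 8; sacrifice on day 8 for spleen weight and human CD45+ cells.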

SW480 (KRAS^G12V) = experiment: Multicellular tumor spheroids; format: cell-based, human; conditions: low-adherence plates, 72 h
KRAS^wt = KRAS^wt (Homo sapiens, UniProt P01116); experiment: MST with RAS GTPases; format: binding; conditions: selectivity panel, GppNHp-loaded
RALA-GTP in BJeLR cells = experiment: RALA activation assay; format: cell-based, human
Summary of the method: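 BJeLR cells seeded 16 h before use in DMEM with 2% FBS, then given medium with test compound (from 10 mM DMSO stock) for 6 h. Cells washed twice with ice-cold 25 mM Tris, 100 mM NaCl, 1 mM TCEP, 5 mM MgCl2, 0.1% Tween-20 with protease inhibitor. RALA-GTP pulled down on beads, eluted in SDS buffer and blotted.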

[7] = test system: Kras^lox/lox, Hras^−/−, Nras^−/− RERTn^ert/ert MEFs; experiment: Viability assay in mouse embryo fibroblasts; format: cell-based; conditions: Fibroblast, 48 h, read-out: IC50 (lethality)
Summary of the method: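 Cells trypsinised and seeded at 1,000/well in 384-well plates unless otherwise specified. After 16 h, 8- or 16-point dilution series (from 10 mM DMSO stocks) transferred at 1:5. At 48 h, Alamar blue added to 10% final; fluorescence read after 6 h (ex 535, em 590 nm). Triplicates; 37 °C, 5% CO2.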

RRAS2 = RRAS2 (Homo sapiens, UniProt P62070); experiment: MST with RAS GTPases; format: binding; conditions: selectivity panel, GppNHp-loaded
[8] = test system: pERK and pAKT in BJeLR (HRAS^V12) cells; experiment: Western blots of RAS signaling; format: cell-based, human
Summary of the method: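 Cells seeded 16 h before use in DMEM with 10% or 2% FBS plus P/S. Compound added in serum-free DMEM or DMEM 2% FBS for the indicated times. Lysis in HEPES pH 7.4 buffer with phosphatase and protease inhibitors; SDS-PAGE, PVDF transfer, Li-COR blocking, primary antibodies (1:1000) overnight at 4 °C.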

KRAS^G12D I36N = KRAS^G12D I36N (Homo sapiens, UniProt P01116, G12D/I36N); experiment: MST, I36N point mutant; format: binding; conditions: compared with KRAS^G12D
GDP complex of KRAS^G12D = GDP complex of KRAS^G12D (Homo sapiens, UniProt P01116, G12D); experiment: MST, GDP-bound KRAS^G12D; format: binding; conditions: compared with GppNHp-bound KRAS^G12D
[9] = test system: phosphorylated ERK in MDA-MB-231 xenograft; experiment: Pharmacodynamic study using MDA-MB-231 cells; format: in vivo, mouse; conditions: 30 mg/kg IP once per day for 6 d, vs vehicle
Summary of the method: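 Eight-week-old athymic nude mice received 8 million MDA-MB-231 cells subcutaneously. After 4 d they were grouped at ~128 mm³ tumours and dosed IP once daily for 6 d with 30 mg/kg in 5% DMSO HBSS pH 4, or with that vehicle. Tumours were then analysed for phosphorylated ERK.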

MDA-MB-231 xenograft = experiment: Xenograft therapeutic study in mice; format: in vivo, mouse; conditions: 180 mg/kg orally, 10 doses, 15 days of treatment, nude mice
Summary of the method: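 Eight-week-old female nude mice received 7 million MDA-MB-231 cells subcutaneously. After 3 d they were randomised at ~58 mm³ tumours. Dosing was oral, 180 mg/kg (12 mg/mL, 10% DMSO, pH 4) or vehicle, 10 doses over 14 d. Tumours measured by caliper every 2 d; volume = 0.523 × length × width².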

RRAS2, sequence (P62070 whole entry): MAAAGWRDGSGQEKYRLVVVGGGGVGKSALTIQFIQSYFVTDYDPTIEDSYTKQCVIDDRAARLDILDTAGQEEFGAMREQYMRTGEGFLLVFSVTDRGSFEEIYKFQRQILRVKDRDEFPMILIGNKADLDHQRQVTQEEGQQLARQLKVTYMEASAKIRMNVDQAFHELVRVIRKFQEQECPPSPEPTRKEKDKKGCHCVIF
HRAS^wt, sequence (P01112 whole entry): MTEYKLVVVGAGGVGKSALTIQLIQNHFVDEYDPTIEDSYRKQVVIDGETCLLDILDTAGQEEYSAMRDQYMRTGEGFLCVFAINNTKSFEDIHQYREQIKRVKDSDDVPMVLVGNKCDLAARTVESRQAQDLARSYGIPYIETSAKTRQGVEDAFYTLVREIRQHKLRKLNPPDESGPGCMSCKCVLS

NC1(C(=O)NCCCn2cc(-c3ccc(OC(F)(F)F)cc3)c3cc(CN4CCN(Cc5c(Cl)cccc5Cl)CC4)ccc32)CCNCC1 [compound 3144, 4-amino-N-(3-(5-((4-(2,6-dichlorobenzyl)piperazin-1-yl)methyl)-3-(4-(trifluoromethoxy)phenyl)-1H-indol-1-yl)propyl)piperidine-4-carboxamide]
lethality upon overexpression of activated alleles of PI3K and/or BRAF [1]: reduced | CRAF-bound RAS [2]: decreased | concentration without visible precipitation ([3]; aqueous buffers (e.g., phosphate buffered saline), room temperature, 1.5% DMSO): ≥ 250 µM | solubility ([3]; aqueous solutions, aqueous buffer, kinetic from dmso stock): 5 µM (≈ 3.59 µg/mL) | binding affinity to D38A mutant (KRAS^G12D D38A): reduced binding affinity | pERK and pAKT abundance [4]: more resistant | K mouse weights (K mouse weights on study; day 1 on study): 19.1 and 14.5 and 22.9 and 26.1 and 18.5 | K mouse weights (K mouse weights on study; day 2 on study): 18.4 and 14.1 and 21.6 and 24.7 and 17.4 | K mouse weights (K mouse weights on study; day 3 on study): 18.6 and 14.2 and 20.7 and 23.6 and 17 | K mouse weights (K mouse weights on study; day 4 on study): 17.5 and 14.2 and 20.1 and 23.27 and 17.7 | K mouse weights (K mouse weights on study; day 5 on study): 17.5 and 13.63 and 19.8 and 22.7 and 16.5 | concentrations not reducing the number of MEFs below the starting number [5]: below 3 μM | binding by MST (HRAS^wt): detected binding | percent of infiltrative human CD45+ cells in spleen ([6]; day 8): reduction | spleen cellularity (hematoxylin and eosin) ([6]; day 8): decreased cellularity | spleen size ([6]; day 8): decrease in size | tumor burden (luciferase imaging) ([6]; days 0, 1, 4, 5, 7, 8, imaged after 4 and 8 days): decrease in tumor burden | spheroid size (SW480 (KRAS^G12V)): decreased in size in a dose-dependent manner | binding by MST (KRAS^wt): detected binding | RALA-GTP (RALA-GTP in BJeLR cells): decreased | IC50 [7]: 3.8 µM | binding by MST (RRAS2): weak binding | EGF-induced pAKT and pERK abundance [8]: suppressed to a degree | pERK and pAKT abundance [8]: somewhat decreased | binding affinity to I36N mutant (KRAS^G12D I36N): reduced binding affinity | affinity for the GDP complex (GDP complex of KRAS^G12D): reduced affinity | tumor pERK levels [9]: somewhat decreased | tumor growth (MDA-MB-231 xenograft): inhibition of tumor growth
